Assay results as given in ChEMBL document CHEMBL1123485, “A lymphotropic prodrug of L-dopa: synthesis, pharmacological properties, and pharmacokinetic behavior of 1,3-dihexadecanoyl-2-[(S)-2-amino-3-(3,4-dihydroxyphenyl)prop anoyl] propane-1,2,3-triol” (J Med Chem, 1986).
Several values for one entry are separate records, joined by “and”; a condition that tells them apart may be missing. Equal values may be shown once.

Assays:
Mus musculus [1] = experiment: Peak plasma concentration expresses the ability of compound for the release of dopamine in the plasma of mouse after oral administration of […]; assay type: ADME, organism-based; set-up: route oral; settings: in vivo
Method in brief: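 Male NMRI mice (20–25 g), five per time point and compound, received 0.5 mmol/kg orally. They were decapitated at 10, 20 and 30 min and 1–6 h. Blood was collected, deproteinized with perchloric acid and assayed for L-Dopa and dopamine by HPLC with fluorometric detection. Cmax is given in nmol/mL and tmax in min.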

[2] = Time of maximum L-Dopa plasma concentration was measured in monkey ofter oral administration of the compound; assay type: ADME, organism-based; settings: simiiformes, in vivo
Method in brief: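 A single male Cynomolgus monkey (2.7 kg) was fasted 12 h and given 0.5 mmol/kg orally. Blood was drawn from the femoral vein, and plasma L-Dopa and dopamine were assayed by HPLC with fluorometric detection. Cmax is the peak plasma concentration (nmol/mL); tmax is the time of that peak (min).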

Rattus norvegicus [3] = experiment: Time of maximum L-Dopa plasma concentration was measured in rat ofter oral administration of the compound; assay type: ADME, organism-based; settings: in vivo
Method in brief: (§1)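 Overnight-fasted male Wistar rats (230–250 g), five per compound, received 0.5 mmol/kg orally. Tail-vessel blood was sampled at 10, 20 and 30 min and 1–6 h. Plasma was deproteinized with perchloric acid and centrifuged, then L-Dopa and dopamine were measured by reversed-phase HPLC with fluorometric detection, quantified by peak area. Cmax (nmol/mL) and tmax (min) were taken from the mean curves.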

Rattus norvegicus [4] = experiment: Time of maximum dopamine plasma concentration was measured in rat ofter oral administration of the compound; assay type: ADME, organism-based; settings: in vivo; method in brief: as §1
[5] = Time of maximum L-Dopa plasma concentration was measured in mouse ofter oral administration of the compound; settings: in vivo
Rattus norvegicus [6] = experiment: Peak plasma concentration expresses the ability of compound for the release of L-Dopa in the plasma of rat after oral administration of 0.5 mmol/kg; settings: in vivo
Rattus norvegicus [7] = experiment: Peak plasma concentration expresses the ability of compound for the release of dopamine in the plasma of rat after oral administration of 0.5 mmol/kg; settings: in vivo
[8] = Peak plasma concentration expresses the ability of compound for the release of L-Dopa in the plasma of monkey after oral administration of 0.5 mmol/kg; settings: simiiformes, in vivo
[9] = Peak plasma concentration expresses the ability of compound for the release of dopamine in the plasma of monkey after oral administration of 0.5 mmol/kg; settings: simiiformes, in vivo
Mus musculus [10] = experiment: Peak plasma concentration expresses the ability of compound for the release of L-Dopa in the plasma of mouse after oral administration of 0.5 mmol/kg; settings: in vivo

Compound	Cmax (Mus musculus [1])	T max [2] [h]	T max (Rattus norvegicus [3]) [h]	T max (Rattus norvegicus [4])	T max [5] [h]	Cmax (Rattus norvegicus [6]) [nM ml-1]	Cmax (Rattus norvegicus [7]) [nM ml-1]	Cmax [8] [nM ml-1]	Cmax [9] [nM ml-1]	Cmax (Mus musculus [10]) [nM ml-1]
CCCCCCCCCCCCCCCC(=O)OCC(COC(=O)CCCCCCCCCCCCCCC)OC(=O)C(N)Cc1ccc(O)c(O)c1 (centres undefined)	1.6 nM ml-1 and 3.54 nM ml-1	1.83	3	4 h and 2.5 h	2	24.6	17.1	18.3	6.1	–
N[C@@H](Cc1ccc(O)c(O)c1)C(=O)O [LEVODOPA]	–	–	–	–	0.5	16.2	–	9.5	8.1	1.12
